Values after ≈ are worked out from the molar mass of the structure shown.
Experiments:
Staphylococcus aureus [1] = assay: Antibacterial activity against Staphylococcus aureus harboring RpoBH481Y/ParCS80F/GyrAS84L triple mutant assessed as inhibition of bacterial growth; type: functional
HEK293 = assay: Cytotoxicity against HEK293 cells; type: toxicity, cell-based, Homo sapiens
Staphylococcus aureus [2] = assay: Antibacterial activity against wild type Staphylococcus aureus assessed as inhibition of bacterial growth; type: functional
Staphylococcus aureus [3] = assay: Antibacterial activity against rifampicin resistant Staphylococcus aureus harboring RpoBH481Y mutant assessed as inhibition of bacterial growth; type: functional
Staphylococcus aureus [4] = assay: Antibacterial activity against ciprofloxacin resistant Staphylococcus aureus harboring ParCS80F and GyrAS84L double mutant assessed as inhibition of bacterial growth; type: functional
Escherichia coli = assay: Antibacterial activity against Escherichia coli assessed as inhibition of bacterial growth; type: functional
How it was run: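 Run in duplicate, with the same result obtained in each trial.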

With `CC(=O)O[C@H]1[C@H](C)[C@H](O)[C@H](C)[C@@H](O)[C@@H](C(C)OC(=O)C(C)(C)CC(=O)O)/C=C/C=C(/C)C(=O)Nc2c3oc4cc(NCCCCCCCCC(=O)N5Cc6cc(-c7ccc8c(=O)c(C(=O)O)cn(C9CC9)c8c7OC(F)F)ccc6[C@H]5C)cc(O)c4nc-3c3c4c(c(C)c(O)c3c2=O)O[C@](C)(O/C=C/[C@H](O[C@H]2C[C@@H]3OCO[C@@H]3[C@@H](C)O2)[C@H]1C)C4=O` (stereo partly drawn) the MIC (Staphylococcus aureus [1]) was > 64 µg/mL, the IC50 (HEK293) was > 64 µg/mL and the MIC (Staphylococcus aureus [2]) was 4 µg/mL (≈ 2.4 µM). The MIC (Staphylococcus aureus [3]) was 8 µg/mL (≈ 4.8 µM), the MIC (Staphylococcus aureus [4]) was 4 µg/mL (≈ 2.4 µM) and the MIC (Escherichia coli) was > 64 µg/mL.
With `CC(=O)O[C@H]1[C@H](C)[C@H](O)[C@H](C)[C@@H](O)[C@@H](C(C)OC(=O)C(C)(C)CC(=O)O)/C=C/C=C(/C)C(=O)Nc2c3oc4cc(NCCCCCC(=O)N5Cc6cc(-c7ccc8c(=O)c(C(=O)O)cn(C9CC9)c8c7OC(F)F)ccc6[C@H]5C)cc(O)c4nc-3c3c4c(c(C)c(O)c3c2=O)O[C@](C)(O/C=C/[C@H](O[C@H]2C[C@@H]3OCO[C@@H]3[C@@H](C)O2)[C@H]1C)C4=O` (stereo partly drawn) the MIC (Staphylococcus aureus [1]) was > 64 µg/mL, the IC50 (HEK293) was > 64 µg/mL and the MIC (Staphylococcus aureus [2]) was 1 µg/mL (≈ 0.615 µM). For the same compound, the MIC (Staphylococcus aureus [3]) was 4 µg/mL (≈ 2.46 µM), the MIC (Staphylococcus aureus [4]) was 2 µg/mL (≈ 1.23 µM) and the MIC (Escherichia coli) was > 64 µg/mL.
With `CC(=O)O[C@H]1[C@H](C)[C@H](O)[C@H](C)[C@@H](O)[C@@H](C(C)OC(=O)C(C)(C)CC(=O)O)/C=C/C=C(/C)C(=O)Nc2c3oc4cc(N5CCCn6nc(C(=O)N7Cc8cc(-c9ccc%10c(=O)c(C(=O)O)cn(C%11CC%11)c%10c9OC(F)F)ccc8[C@H]7C)cc6C5)cc(O)c4nc-3c3c4c(c(C)c(O)c3c2=O)O[C@](C)(O/C=C/[C@H](O[C@H]2C[C@@H]3OCO[C@@H]3[C@@H](C)O2)[C@H]1C)C4=O` (stereo partly drawn) the MIC (Staphylococcus aureus [1]) was > 64 µg/mL, the IC50 (HEK293) was > 64 µg/mL and the MIC (Staphylococcus aureus [2]) was 16 µg/mL (≈ 9.55 µM). The MIC (Staphylococcus aureus [3]) was > 64 µg/mL, the MIC (Staphylococcus aureus [4]) was 16 µg/mL (≈ 9.55 µM) and the MIC (Escherichia coli) was > 64 µg/mL.

Reference: ChEMBL document CHEMBL5143539, “Synthesis and evaluation of dual-action kanglemycin-fluoroquinolone hybrid antibiotics” (Bioorg Med Chem Lett, 2022)
